ChEMBL document CHEMBL3739258, “Click-based synthesis of bromotyrosine alkaloid analogs as potential anti-biofilm leads for SAR studies” (Bioorg Med Chem Lett, 2015)

What was measured:
[1] = tested on: Paracoccus sp.; assay: Antibiofilm activity against Paracoccus sp. 4M6 assessed as microbial adhesion at 200 uM after 15 hrs by Syto61 based-fluorescence analysis relative to control; format: functional
How it was run: (§1)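 Cells grown in VNSS at 20 °C to stationary phase, centrifuged, and resuspended in sterile artificial seawater to OD600 0.2–0.4. Suspension incubated with compound at 200 µM in triplicate for 15 h at 20 °C. Loose cells removed with three washes in 36 g/L NaCl. Attached cells stained 10 min at room temperature with 40 µmol/L Syto 61, then washed and the stain solubilised. Fluorescence read at ex 615/em 670 nm against untreated adhesion-control wells.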

[2] = tested on: Pseudoalteromonas lipolytica; assay: Antibiofilm activity against Pseudoalteromonas lipolytica TC8 assessed as microbial adhesion at 200 uM after 15 hrs by Syto61 based-fluorescence analysis relative to control; format: functional; how it was run: as §1
[3] = tested on: Pseudoalteromonas ulvae; assay: Antibiofilm activity against Pseudoalteromonas ulvae TC14 assessed as microbial adhesion at 200 uM after 15 hrs by Syto61 based-fluorescence analysis relative to control; format: functional; how it was run: as §1
[4] = Toxicity in Paracoccus sp. 4M6 assessed as growth inhibition at 100 uM after 15 hrs by Syto61 based-fluorescence analysis relative to control
[5] = tested on: Pseudoalteromonas ulvae; assay: Antibiofilm activity against Pseudoalteromonas ulvae TC14 assessed as reduction in adhesion after 15 hrs by Syto61 based-fluorescence analysis relative to control; format: functional; settings: TC14, 15 h
How it was run: (§2)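 Adhesion assay: cells from a 20 °C VNSS stationary-phase culture were resuspended in artificial seawater (OD600 0.2–0.4). They were exposed to a range of compound concentrations in triplicate for 15 h at 20 °C, then washed with 36 g/L NaCl and stained 10 min with 40 µmol/L Syto 61. Fluorescence was read at ex 615/em 670 nm relative to bacteria-only controls. EC50 came from dose-response curve fitting.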

[6] = Toxicity in Pseudoalteromonas lipolytica TC8 assessed as effect on viability at 100 uM after 6 hrs by resazurin-staining assay relative to control
How it was run: (§3)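 Strains grown in VNSS at 20 °C. Bacterial suspension added to VNSS wells containing compound at 100 µM, triplicate, with solvent and untreated controls. OD600 followed hourly for 6 h. Resazurin was then added and fluorescence read after 2 h. Percent viability was calculated as in the Syto 61 adhesion assay.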

[7] = tested on: Pseudoalteromonas lipolytica; assay: Antibiofilm activity against Pseudoalteromonas lipolytica TC8 assessed as reduction in adhesion after 15 hrs by Syto61 based-fluorescence analysis relative to control; format: functional; settings: TC8, 15 h; how it was run: as §2
[8] = Toxicity in Pseudoalteromonas lipolytica TC8 assessed as growth inhibition at 100 uM after 15 hrs by Syto61 based-fluorescence analysis relative to control
[9] = tested on: Paracoccus sp.; assay: Antibiofilm activity against Paracoccus sp. 4M6 assessed as reduction in adhesion after 15 hrs by Syto61 based-fluorescence analysis relative to control; format: functional; settings: Paracoccus sp. (in: a-proteobacteria), 4M6, 15 h; how it was run: as §2
[10] = Toxicity in Pseudoalteromonas ulvae TC14 assessed as effect on viability at 100 uM after 6 hrs by resazurin-staining assay relative to control; how it was run: as §3
[11] = Toxicity in Paracoccus sp. 4M6 assessed as effect on viability at 100 uM after 6 hrs by resazurin-staining assay relative to control; how it was run: as §3
[12] = Toxicity in Pseudoalteromonas ulvae TC14 assessed as growth inhibition at 100 uM after 15 hrs by Syto61 based-fluorescence analysis relative to control

| SMILES | Activity [1] [%] | Activity [2] [%] | Activity [3] [%] | Activity [4] | EC50 [5] [µM] | Activity [6] | EC50 [7] [µM] | Activity [8] | EC50 [9] [µM] | Activity [10] | Activity [11] | Activity [12] |
| --- | --- | --- | --- | --- | --- | --- | --- | --- | --- | --- | --- | --- |
| COc1ccc(Cn2cc(C(=O)NCCNC(=N)N)nn2)cc1Br.O=C(O)C(F)(F)F | >75 | >75 | >75 |  |  |  |  |  |  |  |  |  |
| O=C(NCCc1cc(Br)c(O)c(Br)c1)c1cn(CCc2cc(Br)c(O)c(Br)c2)nn1 | 38.7 | 40.32 | 29.3 | Non-toxic | 26.6 | Non-toxic | 96 | Non-toxic | 83.2 | Non-toxic | Non-toxic |  |
| COc1ccc(Cn2cc(C(=O)NCCc3cc(Br)c(O)c(Br)c3)nn2)cc1Br | 37.9 | 40 | 23.3 | Non-toxic | 40.2 | Non-toxic | 124 | Non-toxic | 84 | Non-toxic | Non-toxic |  |
| COc1ccc(CCn2cc(C(=O)NCCc3cnc[nH]3)nn2)cc1Br | >75 | >75 | >75 |  |  |  |  |  |  |  |  |  |
| COc1ccc(CCn2cc(C(=O)NCCCN)nn2)cc1Br.O=C(O)C(F)(F)F | >75 | >75 | >75 |  |  |  |  |  |  |  |  |  |
| O=C(NCCc1cnc[nH]1)c1cn(CCc2ccc(O)c(Br)c2)nn1 | >75 | >75 | >75 |  |  |  |  |  |  |  |  |  |
| CC1(C)S[C@@H]2[C@H](NC(=O)[C@H](N)c3ccccc3)C(=O)N2[C@H]1C(=O)O [AMPICILLIN] | 33.9 | 8.9 | 4.9 | Toxic | 9.3 | Toxic | 17.9 | Toxic | 144 | Toxic | Toxic |  |
| COc1ccc(CCn2cc(C(=O)NCCCCN)nn2)cc1Br.O=C(O)C(F)(F)F | >75 | >75 | >75 |  |  |  |  |  |  |  |  |  |
| COc1ccc(CCn2cc(C(=O)NCCc3ccc(O)cc3)nn2)cc1Br | 28.2 | 35 | 18.7 | Non-toxic | 32.6 | Non-toxic | 104 | Non-toxic | 72.9 | Non-toxic | Non-toxic |  |
| COc1ccc(CCn2cc(C(=O)NCCCNC(=N)N)nn2)cc1Br.O=C(O)C(F)(F)F | >75 | >75 | >75 |  |  |  |  |  |  |  |  |  |
| COc1ccc(CCn2cc(C(=O)NCCc3cc(Br)c(O)c(Br)c3)nn2)cc1Br | 28.8 | 29.7 | 5.9 | Non-toxic | 8.8 | Non-toxic | 67.8 | Non-toxic | 40.7 | Non-toxic | Non-toxic | Toxic |
| O=C(NCCc1cnc[nH]1)c1cn(CCc2ccc(O)cc2)nn1 | >75 | >75 | >75 |  |  |  |  |  |  |  |  |  |
| COc1ccc(CCn2cc(C(=O)NCCCCNC(=N)N)nn2)cc1Br.O=C(O)C(F)(F)F | >75 | >75 | >75 |  |  |  |  |  |  |  |  |  |
| COc1ccc(CCn2cc(C(=O)NCCN)nn2)cc1Br.O=C(O)C(F)(F)F | >75 | >75 | >75 |  |  |  |  |  |  |  |  |  |
| O=C(NCCc1ccc(O)cc1)c1cn(CCc2ccc(O)cc2)nn1 | 44.5 | 43 | 16 | Non-toxic | 72.9 | Non-toxic | 170 | Non-toxic | 196 | Non-toxic | Non-toxic |  |
| COc1ccc(Cn2cc(C(=O)NCCCCN)nn2)cc1Br.O=C(O)C(F)(F)F | >75 | >75 | >75 |  |  |  |  |  |  |  |  |  |
| COc1ccc(Cn2cc(C(=O)NCCCN)nn2)cc1Br.O=C(O)C(F)(F)F | >75 | >75 | >75 |  |  |  |  |  |  |  |  |  |
| COc1ccc(Cn2cc(C(=O)NCCCCNC(=N)N)nn2)cc1Br.O=C(O)C(F)(F)F | >75 | >75 | >75 |  |  |  |  |  |  |  |  |  |
| COc1ccc(Cn2cc(C(=O)NCCc3ccc(O)cc3)nn2)cc1Br | 31.2 | 38.3 | 20.7 | Non-toxic | 40 | Non-toxic | 134 | Non-toxic | 97.3 | Non-toxic | Non-toxic |  |
| COc1ccc(Cn2cc(C(=O)NCCN)nn2)cc1Br.O=C(O)C(F)(F)F | >75 | >75 | >75 |  |  |  |  |  |  |  |  |  |
| COc1ccc(Cn2cc(C(=O)NCCCNC(=N)N)nn2)cc1Br.O=C(O)C(F)(F)F | >75 | >75 | >75 |  |  |  |  |  |  |  |  |  |
| O=C(NCCc1ccc(O)cc1)c1cn(CCc2ccc(O)c(Br)c2)nn1 | 43.4 | 35 | 31.4 | Non-toxic | 69.3 | Non-toxic | 113 | Non-toxic | 156 | Non-toxic | Non-toxic |  |
| COc1ccc(Cn2cc(C(=O)NCCc3cnc[nH]3)nn2)cc1Br | >75 | >75 | >75 |  |  |  |  |  |  |  |  |  |
| COc1ccc(CCn2cc(C(=O)NCCNC(=N)N)nn2)cc1Br.O=C(O)C(F)(F)F | >75 | >75 | >75 |  |  |  |  |  |  |  |  |  |
